Source: paper PMC11318567 (Computational and Structural Biotechnology Journal, 2024)

Key:
human topo IIβ = human topo IIβ (Homo sapiens, UniProt Q02880); experiment: Human topo IIβ-mediated decatenation assay; type: biochemical
human topo IIα [1] = biological target: T1, human topo IIα (Homo sapiens, UniProt P11388); experiment: Human topoisomerase IIα-mediated cleavage assay; type: biochemical; details: 7.8-125 μM
human topo IIα [2] = biological target: T1, human topo IIα; experiment: Human topo IIα competitive cleavage assay; type: biochemical; details: in the presence of 50 μM etoposide
wheatgerm topo I = experiment: Wheatgerm topo I unwinding assay; type: biochemical, wheat germ; details: 7.8, 15.6, 31.25, 125 μM
Summary of the method: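 Wheat germ topo I plasmid unwinding run in duplicate at 7.8, 15.6, 31.25 and 125 µM test compound, with the intercalator m-AMSA as positive control.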

human topo II = human topo II (Homo sapiens, UniProt P11388); experiment: Competitive ATPase assay; type: biochemical; details: IC50 versus ATP concentration
Summary of the method: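 NADH-coupled ATPase (pyruvate kinase/lactate dehydrogenase, phosphoenolpyruvate) with human topo II at 14 nM final and linear pBR322. Buffer was 20 mM Tris-HCl, 5 mM Mg acetate, 125 mM K acetate, 2 mM DTT, pH 7.9. Compound in DMSO went in before enzyme, then a 10–15 min OD340 pre-run. ATP was added at varying concentrations and OD340 followed for up to 30 min at 37 °C, in duplicate. Hydrolysis rates vs ATP gave IC50 at each ATP level.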

[3] = biological target: ATPase domain of topo IIα (Homo sapiens, UniProt P11388); experiment: 1H STD NMR experiments; type: binding; details: protein:ligand ratio 1:100
Summary of the method: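 Runs were at 600 MHz, 25 °C, with a 100 ms T₁ρ filter. On-resonance saturation was at −0.727 ppm and off-resonance at 30 ppm. Saturation was 0.5 or 1 s depending on compound, with relaxation delay 4 or 1.5 s. Epitope maps come from STD amplification factors.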

[4] = Solubility as observed during preparation for assays; type: physicochemical
[5] = test system: NCI-60 human cancer cell lines; experiment: NCI-60 screening, whole panel; type: cell-based; details: 10 µM
B-Raf = B-Raf (Homo sapiens, UniProt P15056); experiment: KinaseProfiler kinase activity assay; type: biochemical
Summary of the method: (§1)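 Radiometric kinase assay of test compound at 10 µM, added first from a 50× DMSO stock with no pre-incubation. Kinase was diluted in 45 mM TRIS, 0.4 mM EGTA, 18 mM DTT, 0.02 % Triton X-100, 1 mM sodium orthovanadate, 1 mM β-glycerophosphate, 2 % glycerol. Solvent wells (2 % DMSO) gave 100 % activity. Staurosporine blank wells defined 0 % activity.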

CDK1/cyclinB = CDK1/cyclinB (Homo sapiens, UniProt P06493); experiment: KinaseProfiler kinase activity assay; type: biochemical
Summary of the method: (§2)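 Radiometric kinase activity assay. Test compound was made as a 50× stock in 100 % DMSO and added first to 10 µM, with no pre-incubation before reaction start. Kinase was prepared in 20 mM MOPS, 1 mM EDTA, 0.01 % Brij-35, 5 % glycerol, 0.1 % β-mercaptoethanol, 1 mg/mL BSA. Full-activity wells had 2 % DMSO without compound. Blank wells with staurosporine set 0 % activity.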

cKit = cKit (Homo sapiens, UniProt P10721); experiment: KinaseProfiler kinase activity assay; type: biochemical
Summary of the method: as §2

c-RAF = c-RAF (Homo sapiens, UniProt P04049); experiment: KinaseProfiler kinase activity assay; type: biochemical
Summary of the method: as §1

EGFR = EGFR (Homo sapiens, UniProt P00533); experiment: KinaseProfiler kinase activity assay; type: biochemical
Summary of the method: as §2

FGFR1 = FGFR1 (Homo sapiens, UniProt P11362); experiment: KinaseProfiler kinase activity assay; type: biochemical
Summary of the method: as §2

FGFR3 = FGFR3 (Homo sapiens, UniProt P22607); experiment: KinaseProfiler kinase activity assay; type: biochemical
Summary of the method: as §2

Flt1 = Flt1 (Homo sapiens, UniProt P17948); experiment: KinaseProfiler kinase activity assay; type: biochemical
Flt3 = Flt3 (Homo sapiens, UniProt P36888); experiment: KinaseProfiler kinase activity assay; type: biochemical
Fms = Fms (Homo sapiens, UniProt P07333); experiment: KinaseProfiler kinase activity assay; type: biochemical
IGF-1R = IGF-1R (Homo sapiens, UniProt P08069); experiment: KinaseProfiler kinase activity assay; type: biochemical
JAK2 = JAK2 (Homo sapiens, UniProt O60674); experiment: KinaseProfiler kinase activity assay; type: biochemical
MEKK3 = MEKK3 (Homo sapiens, UniProt Q99759); experiment: KinaseProfiler kinase activity assay; type: biochemical
Summary of the method: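 Kinase was prepared in 50 mM HEPES, 1 mM EDTA, 10 mM DTT, 0.01 % Brij-35. Activity was measured radiometrically with 10 µM test compound added first from a 50× DMSO stock, without pre-incubation. Activity is expressed relative to 2 % DMSO control wells (100 %) and staurosporine blank wells (0 %).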

PDGFRα = PDGFRα (Homo sapiens, UniProt P16234); experiment: KinaseProfiler kinase activity assay; type: biochemical
Summary of the method: as §2

PKA = PKA (Homo sapiens, UniProt P17612); experiment: KinaseProfiler kinase activity assay; type: biochemical
Summary of the method: as §2

PKBα = PKBα (Homo sapiens, UniProt P31749); experiment: KinaseProfiler kinase activity assay; type: biochemical
Summary of the method: as §2

Ret = Ret (Homo sapiens, UniProt P07949); experiment: KinaseProfiler kinase activity assay; type: biochemical
Summary of the method: as §2

Src(1-530) = Src(1-530) (Homo sapiens, UniProt P12931); experiment: KinaseProfiler kinase activity assay; type: biochemical
Summary of the method: as §2

ATM = ATM (Homo sapiens, UniProt Q13315); experiment: KinaseProfiler kinase activity assay; type: biochemical
Summary of the method: (§3)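 Radiometric activity assay with 10 µM test compound, added first from a 50× stock in 100 % DMSO, with no compound–kinase pre-incubation. Full activity came from 2 % DMSO wells without compound. The 0 % baseline came from a reference inhibitor: KU55933 for ATM, PI-103 for DNA-PK.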

DNA-PK = DNA-PK (Homo sapiens, UniProt P78527); experiment: KinaseProfiler kinase activity assay; type: biochemical
Summary of the method: as §3

[6] = test system: panel of 20 human protein kinases; experiment: KinaseProfiler, whole panel; type: biochemical; details: 10 µM

T1 sequence (P11388 whole entry): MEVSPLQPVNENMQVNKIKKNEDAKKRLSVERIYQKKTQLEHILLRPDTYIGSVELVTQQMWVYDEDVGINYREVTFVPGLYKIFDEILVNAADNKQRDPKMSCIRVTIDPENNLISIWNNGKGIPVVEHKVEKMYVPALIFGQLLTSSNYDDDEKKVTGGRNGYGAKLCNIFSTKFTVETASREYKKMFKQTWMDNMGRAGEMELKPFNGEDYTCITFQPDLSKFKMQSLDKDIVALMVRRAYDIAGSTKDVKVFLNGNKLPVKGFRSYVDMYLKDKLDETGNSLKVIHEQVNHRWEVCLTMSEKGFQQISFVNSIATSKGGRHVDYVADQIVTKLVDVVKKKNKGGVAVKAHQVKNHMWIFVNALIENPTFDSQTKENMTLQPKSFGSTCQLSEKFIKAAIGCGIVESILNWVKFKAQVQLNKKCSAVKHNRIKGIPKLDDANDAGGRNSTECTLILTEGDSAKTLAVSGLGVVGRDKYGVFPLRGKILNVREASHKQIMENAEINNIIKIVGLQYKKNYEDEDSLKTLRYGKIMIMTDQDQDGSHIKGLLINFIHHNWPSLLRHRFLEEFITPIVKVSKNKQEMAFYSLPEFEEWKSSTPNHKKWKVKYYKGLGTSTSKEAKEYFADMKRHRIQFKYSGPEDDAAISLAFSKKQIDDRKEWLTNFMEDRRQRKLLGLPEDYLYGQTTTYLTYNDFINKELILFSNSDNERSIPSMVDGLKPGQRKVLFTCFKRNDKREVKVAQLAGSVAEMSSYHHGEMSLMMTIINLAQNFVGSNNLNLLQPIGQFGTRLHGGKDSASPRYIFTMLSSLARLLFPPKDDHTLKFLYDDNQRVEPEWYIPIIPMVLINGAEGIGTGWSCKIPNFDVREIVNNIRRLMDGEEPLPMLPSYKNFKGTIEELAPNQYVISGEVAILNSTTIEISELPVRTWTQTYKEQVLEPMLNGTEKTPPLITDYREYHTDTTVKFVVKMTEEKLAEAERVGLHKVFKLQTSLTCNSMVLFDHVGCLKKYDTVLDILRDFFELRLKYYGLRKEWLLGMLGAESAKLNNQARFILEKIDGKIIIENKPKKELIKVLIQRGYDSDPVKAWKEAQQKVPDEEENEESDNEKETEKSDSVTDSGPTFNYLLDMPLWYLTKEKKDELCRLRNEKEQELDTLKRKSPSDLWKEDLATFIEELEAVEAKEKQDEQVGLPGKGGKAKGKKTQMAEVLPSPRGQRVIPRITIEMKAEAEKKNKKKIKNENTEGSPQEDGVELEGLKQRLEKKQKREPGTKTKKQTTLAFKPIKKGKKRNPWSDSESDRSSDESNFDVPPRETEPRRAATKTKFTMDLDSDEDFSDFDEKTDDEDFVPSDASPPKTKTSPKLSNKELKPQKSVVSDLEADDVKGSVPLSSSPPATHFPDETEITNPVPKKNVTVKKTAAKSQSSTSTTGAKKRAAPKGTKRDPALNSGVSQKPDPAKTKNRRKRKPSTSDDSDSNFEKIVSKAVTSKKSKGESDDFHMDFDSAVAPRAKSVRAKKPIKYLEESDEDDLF
Chain of human topo II (P11388 whole entry): as above
Chain of Flt1 (P17948 27-1338): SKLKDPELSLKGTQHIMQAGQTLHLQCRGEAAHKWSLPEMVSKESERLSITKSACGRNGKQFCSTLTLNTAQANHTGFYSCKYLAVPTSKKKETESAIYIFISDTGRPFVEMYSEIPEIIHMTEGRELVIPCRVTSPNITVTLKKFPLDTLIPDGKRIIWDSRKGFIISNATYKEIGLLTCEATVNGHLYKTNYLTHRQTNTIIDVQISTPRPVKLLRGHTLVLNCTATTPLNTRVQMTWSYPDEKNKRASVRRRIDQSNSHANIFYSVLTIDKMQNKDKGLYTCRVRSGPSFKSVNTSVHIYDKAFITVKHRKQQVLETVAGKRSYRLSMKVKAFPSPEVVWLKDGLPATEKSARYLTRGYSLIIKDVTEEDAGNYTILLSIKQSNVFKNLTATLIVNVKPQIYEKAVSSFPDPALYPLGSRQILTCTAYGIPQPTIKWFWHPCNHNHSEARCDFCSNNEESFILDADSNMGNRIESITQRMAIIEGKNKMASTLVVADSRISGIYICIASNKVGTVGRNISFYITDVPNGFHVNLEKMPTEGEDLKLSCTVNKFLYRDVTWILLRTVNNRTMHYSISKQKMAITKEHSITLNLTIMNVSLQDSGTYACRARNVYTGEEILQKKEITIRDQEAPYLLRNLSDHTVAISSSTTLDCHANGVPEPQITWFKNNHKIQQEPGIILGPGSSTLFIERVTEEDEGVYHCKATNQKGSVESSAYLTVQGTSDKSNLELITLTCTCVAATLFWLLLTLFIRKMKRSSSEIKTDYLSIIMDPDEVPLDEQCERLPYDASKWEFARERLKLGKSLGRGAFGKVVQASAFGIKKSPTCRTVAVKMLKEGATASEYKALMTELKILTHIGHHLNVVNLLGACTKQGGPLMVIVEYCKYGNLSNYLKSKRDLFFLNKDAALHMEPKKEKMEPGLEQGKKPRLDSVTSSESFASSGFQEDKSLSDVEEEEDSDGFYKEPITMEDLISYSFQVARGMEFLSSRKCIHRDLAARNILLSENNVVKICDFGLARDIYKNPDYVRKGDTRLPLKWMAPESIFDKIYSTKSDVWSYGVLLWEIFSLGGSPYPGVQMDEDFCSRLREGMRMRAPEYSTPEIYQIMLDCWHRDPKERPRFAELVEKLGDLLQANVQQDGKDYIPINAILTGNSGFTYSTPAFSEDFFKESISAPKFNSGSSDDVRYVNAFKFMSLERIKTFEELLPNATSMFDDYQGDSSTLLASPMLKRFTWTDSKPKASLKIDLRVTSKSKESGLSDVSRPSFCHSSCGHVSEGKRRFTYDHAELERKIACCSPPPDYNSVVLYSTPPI
Chain of Fms (P07333 20-972): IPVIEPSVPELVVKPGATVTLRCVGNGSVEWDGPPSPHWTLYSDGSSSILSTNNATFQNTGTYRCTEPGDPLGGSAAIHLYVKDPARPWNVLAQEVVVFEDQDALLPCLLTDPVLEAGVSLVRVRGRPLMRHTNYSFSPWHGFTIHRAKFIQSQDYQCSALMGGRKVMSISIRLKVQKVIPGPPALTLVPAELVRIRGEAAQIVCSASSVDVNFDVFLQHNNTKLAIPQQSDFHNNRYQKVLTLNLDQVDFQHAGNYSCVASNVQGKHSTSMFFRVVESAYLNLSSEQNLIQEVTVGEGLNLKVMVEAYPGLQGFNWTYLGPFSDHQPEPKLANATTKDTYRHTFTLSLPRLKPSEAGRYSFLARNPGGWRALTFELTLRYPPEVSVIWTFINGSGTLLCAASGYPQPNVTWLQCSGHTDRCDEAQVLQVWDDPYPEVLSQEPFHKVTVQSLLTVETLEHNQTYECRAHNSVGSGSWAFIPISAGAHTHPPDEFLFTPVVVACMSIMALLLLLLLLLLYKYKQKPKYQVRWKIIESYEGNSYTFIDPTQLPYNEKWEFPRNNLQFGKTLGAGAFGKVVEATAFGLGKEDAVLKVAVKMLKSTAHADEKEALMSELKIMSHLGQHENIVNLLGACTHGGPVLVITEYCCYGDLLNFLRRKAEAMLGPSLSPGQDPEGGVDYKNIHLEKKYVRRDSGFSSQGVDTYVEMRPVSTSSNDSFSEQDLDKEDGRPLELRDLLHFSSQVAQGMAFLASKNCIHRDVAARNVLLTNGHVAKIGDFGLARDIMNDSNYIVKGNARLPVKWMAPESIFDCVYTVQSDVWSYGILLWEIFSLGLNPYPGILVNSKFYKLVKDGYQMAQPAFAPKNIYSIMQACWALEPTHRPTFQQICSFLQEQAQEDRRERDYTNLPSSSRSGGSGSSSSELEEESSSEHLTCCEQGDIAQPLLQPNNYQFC
Chain of FGFR3 (P22607 23-806): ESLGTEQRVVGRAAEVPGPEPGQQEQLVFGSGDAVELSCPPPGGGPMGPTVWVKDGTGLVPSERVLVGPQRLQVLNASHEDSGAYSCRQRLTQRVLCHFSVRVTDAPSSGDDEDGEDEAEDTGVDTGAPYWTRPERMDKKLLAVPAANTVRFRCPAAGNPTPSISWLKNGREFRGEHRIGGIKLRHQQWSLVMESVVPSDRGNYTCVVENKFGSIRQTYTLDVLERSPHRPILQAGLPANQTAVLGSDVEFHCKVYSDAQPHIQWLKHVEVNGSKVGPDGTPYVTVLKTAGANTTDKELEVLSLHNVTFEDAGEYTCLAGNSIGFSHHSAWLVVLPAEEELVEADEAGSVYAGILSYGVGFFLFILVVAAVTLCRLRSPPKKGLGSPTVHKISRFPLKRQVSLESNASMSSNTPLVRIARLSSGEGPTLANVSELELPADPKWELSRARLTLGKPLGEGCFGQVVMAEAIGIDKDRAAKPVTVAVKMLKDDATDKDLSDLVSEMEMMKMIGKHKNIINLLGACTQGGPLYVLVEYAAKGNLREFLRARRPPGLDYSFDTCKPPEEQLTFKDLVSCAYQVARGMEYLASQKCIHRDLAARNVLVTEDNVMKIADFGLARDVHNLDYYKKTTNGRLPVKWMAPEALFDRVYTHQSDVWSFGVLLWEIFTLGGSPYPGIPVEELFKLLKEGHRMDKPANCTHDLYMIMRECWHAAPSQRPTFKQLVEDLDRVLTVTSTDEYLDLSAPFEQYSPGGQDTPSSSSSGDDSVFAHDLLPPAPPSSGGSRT
Chain of ATPase domain of topo IIα (P11388 1-453 limits assumed): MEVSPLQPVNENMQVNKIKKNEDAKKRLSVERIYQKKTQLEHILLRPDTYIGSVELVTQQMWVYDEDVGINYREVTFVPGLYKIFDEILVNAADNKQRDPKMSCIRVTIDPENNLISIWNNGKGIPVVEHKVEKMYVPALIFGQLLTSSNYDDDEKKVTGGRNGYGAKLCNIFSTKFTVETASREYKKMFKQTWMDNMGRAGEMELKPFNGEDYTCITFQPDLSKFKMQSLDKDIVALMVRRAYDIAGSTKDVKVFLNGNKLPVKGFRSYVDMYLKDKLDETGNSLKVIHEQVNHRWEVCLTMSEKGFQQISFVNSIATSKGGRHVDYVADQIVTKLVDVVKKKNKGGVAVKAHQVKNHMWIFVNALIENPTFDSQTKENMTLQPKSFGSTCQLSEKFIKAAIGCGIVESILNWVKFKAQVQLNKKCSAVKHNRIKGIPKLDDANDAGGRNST

O=c1nc(SCc2cc(F)cc(C(F)(F)F)c2)nc(SCc2ccc3sccc3c2)[nH]1 [Compound 24, 6-((Benzo[b]thiophen-5-ylmethyl)thio)−4-((3-fluoro-5-(trifluoromethyl)benzyl)thio)−1,3,5-triazin-2(1H)-one]
IC50 (human topo IIβ): 9.9 ± 0.4 µM | linear plasmid in the cleavage assay (in words) (human topo IIα [1]): a low level of linear plasmid was detected at 15.6 μM and above | linear product in the competitive cleavage assay (in words) (human topo IIα [2]): appeared to reduce the linear product of the etoposide-topoIIα cleavage complex at lower concentrations | unwinding / intercalation (in words) (wheatgerm topo I): inhibitors rather than intercalators | mode of inhibition with respect to ATP (in words) (human topo II): no noticeable decrease in IC50 values | interaction with the ATPase domain of topo IIα by STD NMR (in words) [3]: confirmed the interaction | solubility (in words) [4]: more soluble compared to the benzyl-substituted analogues | cytotoxic activity in NCI-60 (in words) [5]: marginal cytotoxicity in several leukemia cell lines | activity at 10 µM (B-Raf): 93% | activity at 10 µM (CDK1/cyclinB): 124% | activity at 10 µM (cKit): 99% | activity at 10 µM (c-RAF): 110% | activity at 10 µM (EGFR): 100% | activity at 10 µM (FGFR1): 90% | activity at 10 µM (FGFR3): 92% | activity at 10 µM (Flt1): 93% | activity at 10 µM (Flt3): 93% | activity at 10 µM (Fms): 77% | activity at 10 µM (IGF-1R): 92% | activity at 10 µM (JAK2): 107% | activity at 10 µM (MEKK3): 87% | activity at 10 µM (PDGFRα): 106% | activity at 10 µM (PKA): 86% | activity at 10 µM (PKBα): 105% | activity at 10 µM (Ret): 91% | activity at 10 µM (Src(1-530)): 127% | activity at 10 µM (ATM): 86% | activity at 10 µM (DNA-PK): 83% | inhibition of the panel of 20 human protein kinases (in words) [6]: no significant inhibitory effect was observed
